{"data": "Assay results from different studies", "CSF1R autoinhibited": "Macrophage colony-stimulating factor 1 receptor, autoinhibited (CSF1R, Homo sapiens, UniProt P07333)", "CSF1R": "Macrophage colony-stimulating factor 1 receptor (CSF1R, Homo sapiens, UniProt P07333)"}
{"SMILES": "CNC(=O)Nc1ccc2c(c1)[C@@]1(CC2)OC(=O)N(CC(=O)N(Cc2ccc(F)cc2)[C@@H](C)C(F)(F)F)C1=O", "target": "CSF1R autoinhibited", "test": "cell-free assay, competition with immobilised ligand", "setting": "1 µM", "remaining binding": "100%"}
{"SMILES": "CN(C)c1ncc(F)c(-c2cnn3ncccc23)n1", "target": "CSF1R autoinhibited", "test": "binding", "setting": "1 µM", "remaining binding": "69%"}
{"SMILES": "N#Cc1ccccc1CSc1nnc2c(n1)[nH]c1ccccc12", "target": "CSF1R", "test": "binding, competition with immobilised ligand", "setting": "10 µM", "remaining binding": "100%"}
{"SMILES": "CNC(=O)[C@@H]1CC[C@@H](n2c(-c3ccc4cnccc4c3)nc3ccc(C(=O)NCc4cccc(C(N)=O)c4)cc32)C1", "target": "CSF1R autoinhibited", "test": "binding, competition with immobilised ligand", "setting": "1 µM", "remaining binding": "80%"}
{"SMILES": "c1cncc(-c2cccc(Nc3nccc(NC4CCCCC4)n3)c2)c1", "target": "CSF1R", "test": "binding, competition with immobilised ligand", "setting": "10 µM", "remaining binding": "0.15%"}
{"SMILES": "C=CC(=O)N1CCC(C(=O)NCC(=O)N2CCN(c3nc(-c4cnc(N)nc4C(F)F)nc(N4CCOCC4)n3)CC2)CC1", "target": "CSF1R", "test": "binding, competition with immobilised ligand", "setting": "1 µM", "remaining binding": "77%"}
{"SMILES": "O=C(Nc1ccc(Oc2ccc(F)cc2)cc1)N1CCc2ncccc2[C@H]1c1ccc(F)cc1", "target": "CSF1R autoinhibited", "test": "cell-free assay, competition with immobilised ligand", "setting": "1 µM", "remaining binding": "95%"}
{"SMILES": "C[C@@H](c1ccc(-n2cnc3c(N)ncnc32)cc1)N1CCc2nn(C)c(Cc3ccccc3)c2C1=O", "target": "CSF1R", "test": "binding, competition with immobilised ligand", "setting": "0.1 µM", "remaining binding": "100%"}
{"SMILES": "O=C(Nc1c[nH]nc1C(=O)NC1CCNCC1)c1cc(F)cc(F)c1", "target": "CSF1R", "test": "binding, competition with immobilised ligand", "setting": "1 µM", "remaining binding": "100%"}
{"SMILES": "COc1cnc(Nc2cccc(S(N)(=O)=O)c2)nc1N1CCN(c2ccccc2)C(=O)C1", "target": "CSF1R autoinhibited", "test": "binding, competition with immobilised ligand", "setting": "1 µM", "remaining binding": "87%"}
{"SMILES": "Nc1ncc2c(n1)-c1c([nH]c3ccc(C#CC4CC4)cc13)CCCC2", "target": "CSF1R", "test": "binding, competition with immobilised ligand", "setting": "1 µM", "remaining binding": "98%"}
{"SMILES": "COc1ncc2cc3ccccc3nc2c1C#N", "target": "CSF1R autoinhibited", "test": "cell-free assay, competition with immobilised ligand", "setting": "5 µM", "remaining binding": "97%"}
{"SMILES": "O=C(c1ccc(Nc2nccc(-c3cc4ccccc4s3)n2)cc1)N1CCC(N2CCCC2)CC1", "target": "CSF1R", "test": "binding, competition with immobilised ligand", "setting": "1 µM", "remaining binding": "42%"}
{"SMILES": "C[C@H]1CCN(c2nccc(-c3cnn4ncccc34)n2)C1", "target": "CSF1R autoinhibited", "test": "binding", "setting": "1 µM", "remaining binding": "75%"}
{"SMILES": "O=C(O)[C@H]1[C@H](Cn2nnc3ccccc3c2=O)CC[C@@H]1C(=O)c1ccc(OCCC2CCOCC2)cc1", "target": "CSF1R autoinhibited", "test": "cell-free assay, competition with immobilised ligand", "setting": "1 µM", "remaining binding": "100%"}
{"SMILES": "CC1CCCN1c1nccc(-c2cnn3ncccc23)n1 (stereo not drawn)", "target": "CSF1R", "test": "binding", "setting": "1 µM", "remaining binding": "100%"}
{"SMILES": "O=C(NCCCN1CCOCC1)c1ccc(Nc2nccc(-c3cc4ccccc4s3)n2)cc1", "target": "CSF1R autoinhibited", "test": "binding, competition with immobilised ligand", "setting": "1 µM", "remaining binding": "83%"}
{"SMILES": "CCN1CCN(Cc2ccc(C(=O)Nc3ccc(C)c(Oc4ccc5c(c4)CC(=O)N5)c3)cc2C(F)(F)F)CC1", "target": "CSF1R autoinhibited", "test": "binding, competition with immobilised ligand", "setting": "1 µM", "remaining binding": "100%"}
{"SMILES": "CC(C)(C)c1ccc(-c2nc(CBr)nn2-c2cccc(O)c2)cc1", "target": "CSF1R", "test": "cell-free assay, competition with immobilised ligand", "setting": "10 µM", "remaining binding": "98%"}
{"SMILES": "c1cnn2ncc(-c3ccnc(N4CCC45COC5)n3)c2c1", "target": "CSF1R autoinhibited", "test": "binding", "setting": "1 µM", "remaining binding": "64%"}
{"SMILES": "CC(=O)N1CCC(c2ccc(C(=O)NC3=NCCN3)cc2C(F)(F)F)CC1", "target": "CSF1R", "test": "cell-free assay, competition with immobilised ligand", "setting": "1 µM", "remaining binding": "100%"}
{"SMILES": "Cc1nc(NC(=O)N2CCC[C@H]2C(N)=O)sc1-c1ccnc(C(C)(C)C(F)(F)F)c1", "target": "CSF1R", "test": "binding, competition with immobilised ligand", "setting": "10 µM", "remaining binding": "68%"}
{"SMILES": "C[C@@H]1CN(c2ccc3ncc(-c4ccc5[nH]nc(C6CC6)c5c4)n3n2)C[C@H](C)O1", "target": "CSF1R", "test": "binding, competition with immobilised ligand", "setting": "50 nM", "remaining binding": "100%"}
{"SMILES": "Cc1cnc(Nc2ccc(C(=O)N3CCC(N4CCCC4)CC3)cc2)nc1-c1cc2ccccc2s1", "target": "CSF1R autoinhibited", "test": "binding, competition with immobilised ligand", "setting": "1 µM", "remaining binding": "45%"}
{"SMILES": "COc1cnc(Nc2cccc(S(N)(=O)=O)c2)nc1N1CCN(c2ccccc2)CC1", "target": "CSF1R", "test": "binding, competition with immobilised ligand", "setting": "1 µM", "remaining binding": "100%"}
{"SMILES": "O=C(NCC1CCOCC1)c1n[nH]cc1NC(=O)c1c(F)cccc1F", "target": "CSF1R", "test": "binding, competition with immobilised ligand", "setting": "1 µM", "remaining binding": "100%"}
{"SMILES": "O=c1nc(-c2ccccn2)sc2ccccc12", "target": "CSF1R", "test": "cell-free assay, competition with immobilised ligand", "setting": "1 µM", "remaining binding": "85%"}
{"SMILES": "CN(C)c1nccc(-c2cnn3ncccc23)n1", "target": "CSF1R", "test": "binding", "setting": "1 µM", "remaining binding": "100%"}
{"SMILES": "O=C(c1ccc(Nc2ncc(Cl)c(-c3ccc(Cl)s3)n2)cc1)N1CCC(N2CCCC2)CC1", "target": "CSF1R", "test": "binding, competition with immobilised ligand", "setting": "1 µM", "remaining binding": "5.1%"}
{"SMILES": "CCOCCn1cc(C(=O)Nc2ccc(-n3nc(-c4cccnc4)cc3C(F)(F)F)cn2)ccc1=O", "target": "CSF1R autoinhibited", "test": "cell-free assay, competition with immobilised ligand", "setting": "1 µM", "remaining binding": "100%"}
{"SMILES": "O=C(c1ccc(Nc2ncc(Cl)c(-c3cc4ccccc4s3)n2)cc1)N1CCC(N2CCCC2)CC1", "target": "CSF1R", "test": "binding, competition with immobilised ligand", "setting": "1 µM", "remaining binding": "24%"}
{"SMILES": "N[C@H]1CCN(c2nccc(-c3cnn4ncccc34)n2)C1", "target": "CSF1R", "test": "binding", "setting": "1 µM", "remaining binding": "100%"}
{"SMILES": "CC(=O)c1c(NS(C)(=O)=O)c2cc(-c3ccc(Cl)cc3)c(-c3ccc(Cl)cc3Cl)nc2n(C)c1=O", "target": "CSF1R", "test": "cell-free assay, competition with immobilised ligand", "setting": "1 µM", "remaining binding": "100%"}
{"SMILES": "CN(C)c1nccc(-c2cnc3ncccn23)n1", "target": "CSF1R", "test": "binding", "setting": "1 µM", "remaining binding": "100%"}
{"SMILES": "O=C(NCCCN1CCOCC1)c1ccc(Nc2ncc(Cl)c(-c3ccc(Cl)s3)n2)cc1", "target": "CSF1R", "test": "binding, competition with immobilised ligand", "setting": "1 µM", "remaining binding": "15%"}
{"SMILES": "Cc1cc(-n2nc(Cc3cc(F)cc(C(F)(F)F)c3)nc2C)ccc1C(N)=O", "target": "CSF1R autoinhibited", "test": "cell-free assay, competition with immobilised ligand", "setting": "1 µM", "remaining binding": "100%"}
